Measurements published in ChEMBL document CHEMBL1124704, “Synthesis and immunosuppressive activity of some side-chain variants of mycophenolic acid” (J Med Chem, 1990).
Where “and” joins values, the source holds several entries; their conditions need not be identical. Equal values may be shown once.

What was measured:
[1] = In vitro inhibition of human lymphocyte proliferation in response to phytohemagglutininin (PHA) was determined; assay type: functional
[2] = In vitro inhibition of human lymphocyte proliferation in response to staphylococcus protein A(SPA) was determined; assay type: functional
[3] = In vitro inhibition of human lymphocyte proliferation in response to pokeweed mitogen(PWM) was determined; assay type: functional
[4] = molecular target: Inosine-5'-monophosphate dehydrogenase 1 (Homo sapiens, UniProt P20839); test: In vitro inhibition of inosine Inosine-5'-monophosphate dehydrogenase
Sequence of Inosine-5'-monophosphate dehydrogenase 1 (P20839 whole entry): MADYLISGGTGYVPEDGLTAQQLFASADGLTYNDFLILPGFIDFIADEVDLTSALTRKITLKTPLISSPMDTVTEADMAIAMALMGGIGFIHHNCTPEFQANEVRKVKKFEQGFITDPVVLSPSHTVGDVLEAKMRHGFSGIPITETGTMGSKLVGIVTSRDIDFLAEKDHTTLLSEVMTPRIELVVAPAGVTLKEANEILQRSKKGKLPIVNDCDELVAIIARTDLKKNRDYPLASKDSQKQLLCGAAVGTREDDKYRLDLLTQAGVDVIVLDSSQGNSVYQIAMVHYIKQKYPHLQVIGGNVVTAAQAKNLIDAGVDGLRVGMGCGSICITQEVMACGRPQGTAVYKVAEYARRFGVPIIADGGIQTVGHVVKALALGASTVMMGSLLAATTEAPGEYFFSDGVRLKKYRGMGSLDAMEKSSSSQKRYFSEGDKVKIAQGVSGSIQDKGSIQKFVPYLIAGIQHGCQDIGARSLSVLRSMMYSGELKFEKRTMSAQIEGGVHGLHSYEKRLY
Procedure, shortened: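 IMPD came from a MOLT-4 cell lysate: five freeze-thaw cycles, then the high-speed (ca. 31000g) supernatant was kept. Assay in 50 mM potassium phosphate pH 7.4 with 10 μM [¹⁴C]IMP, 0.3 mM NAD, 0.1 M KCl and 1 mM EDTA, 25 min at 37 °C. Stopped with HClO₄; IMP/XMP quantified by anion-exchange HPLC with radioflow detection. Five concentrations, 0.02–5.0 μg/mL; IC₅₀ determined graphically.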

Mus musculus [5] = test: The compound was tested in vivo for inhibition of plaques per million after 25 mg/kg oral administration in mice.; assay type: functional
Mus musculus [6] = test: The compound was tested in vivo for inhibition of plaques per million after 50 mg/kg oral administration in mice.; assay type: functional
Mus musculus [7] = test: The compound was tested in vivo for inhibition of plaque-forming cells in the spleen (PFC/spleen) after 50 mg/kg oral administration in mice; assay type: functional
Mus musculus [8] = test: In vivo antibody response to sheep red blood cells(SRBC) by plaque-forming cells in the spleen (PFC/spleen) after 100 mg/kg oral administration in mice.; assay type: functional
Mus musculus [9] = test: In vivo total no of plaques in spleen was determined after 50 mg/kg oral administration in mice.; assay type: functional
Mus musculus [10] = test: In vivo antibody response to sheep red blood cells(SRBC) by plaque-forming cells in the spleen (PFC/spleen) after 50 mg/kg oral administration in mice.; assay type: functional
Mus musculus [11] = test: In vivo total no of plaques in spleen was determined after 100 mg/kg oral administration in mice.; assay type: functional
Mus musculus [12] = test: In vivo inhibition of plaque-forming cells in the spleen (PFC/spleen) after 25 mg/kg oral administration in mice.; assay type: functional
Mus musculus [13] = test: In vivo inhibition of plaque-forming cells in the spleen (PFC/spleen) after 100 mg/kg oral administration in mice.; assay type: functional
Mus musculus [14] = test: In vivo antibody response to sheep red blood cells by plaque-forming cells in the spleen (PFC/spleen) after 25 mg/kg oral administration in mice.; assay type: functional
Mus musculus [15] = test: The compound was tested in vivo for inhibition of plaques per million after 40 mg/kg oral administration in mice.; assay type: functional
Mus musculus [16] = test: In vivo total no of plaques in spleen was determined after 25 mg/kg oral administration in mice.; assay type: functional
Mus musculus [17] = test: In vivo antibody response to sheep red blood cells(SRBC) by plaque-forming cells in the spleen (PFC/spleen) after 40 mg/kg oral administration in mice.; assay type: functional
Mus musculus [18] = test: The compound was tested in vivo for inhibition of plaques per million after 100 mg/kg oral administration in mice.; assay type: functional
Mus musculus [19] = test: In vivo inhibition of plaque-forming cells in the spleen (PFC/spleen) after 40 mg/kg oral administration in mice.; assay type: functional
Mus musculus [20] = test: (§1) In vivo antibody response to sheep red blood cells(SRBC) by plaques per million after 25 mg/kg oral administration in mice.; assay type: functional
Mus musculus [21] = test: In vivo antibody response to sheep red blood cells(SRBC) by plaque-forming cells in the spleen (PFC/spleen) after 25 mg/kg oral administration in mice.; assay type: functional
Mus musculus [22] = test: as §1; assay type: functional; remark: listed apart in the source
Mus musculus [23] = test: In vivo inhibition of plaques per million after 25 mg/kg oral administration in mice.; assay type: functional
Mus musculus [24] = test: In vivo for antibody response to sheep red blood cells(SRBC) by plaque-forming cells in the spleen (PFC/spleen) after 25 mg/kg oral administration in mice.; assay type: functional

Row | SMILES | IC50 [4] | IC50 [1] | IC50 [2] | IC50 [3] | other results
1 | COc1c(C)c2c(c(O)c1C/C=C/CCC(=O)O)C(=O)OC2 | – | 4.8 µM | 4.8 µM | 4.8 µM | –
2 | COc1c(C)c2c(c(O)c1CSCCCC(=O)O)C(=O)OC2 | 22.7 µM | > 10 µM | > 10 µM | > 10 µM | –
3 | COc1c(C)c2c(c(O)c1CC=C=C(C)CCC(=O)O)C(=O)OC2 | 1.2 µM | 0.35 µM | 0.15 µM | 0.35 µM | inhibition in vivo at 25 mg/kg (Mus musculus [5]): 16%; inhibition in vivo at 50 mg/kg (Mus musculus [6]): -20%; inhibition in vivo at 50 mg/kg (Mus musculus [7]): -33%; PFC/spleen (Mus musculus [8]): 17000; PPM (Mus musculus [9]): 657; PFC/spleen (Mus musculus [10]): 112416; PPM (Mus musculus [11]): 114; inhibition in vivo at 25 mg/kg (Mus musculus [12]; Mus musculus, Spleen, po): 18%; inhibition in vivo at 100 mg/kg (Mus musculus [13]): 80%; PFC/spleen (Mus musculus [14]): 96583; inhibition in vivo at 40 mg/kg (Mus musculus [15]): 22%; PPM (Mus musculus [16]): 630 and 583; PFC/spleen (Mus musculus [17]): 99333; inhibition in vivo at 100 mg/kg (Mus musculus [18]): 79%; inhibition in vivo at 40 mg/kg (Mus musculus [19]): 15%
4 | COc1c(C)c2c(c(O)c1CC#CCCCC(=O)O)C(=O)OC2 | 2.5 µM | 6 µM | > 10 µM | 6 µM | –
5 | COc1c(C)c2c(c(O)c1CCCCCCC(=O)O)C(=O)OC2 | 1.8 µM | > 10 µM | > 10 µM | > 10 µM | –
6 | COc1c(C)c2c(c(O)c1C/C=C/CCCC(=O)O)C(=O)OC2 | – | > 10 µM | > 10 µM | > 10 µM | –

Further lines, with some results ahead:

Row | IC50 [4] | SMILES | IC50 [1] | IC50 [2] | IC50 [3] | other results
7 | 10.9 µM | COc1c(C)c2c(c(O)c1CSCCC(=O)O)C(=O)OC2 | > 10 µM | > 10 µM | > 10 µM | –
8 | 2.6 µM | COc1c(C)c2c(c(O)c1CC1C(F)(F)C1(C)CCC(=O)O)C(=O)OC2 (stereo unspecified) | 3.1 µM | 10 µM | 2.8 µM | –
9 | 1.1 µM | COc1c(C)c2c(c(O)c1CC1CC1(C)CCC(=O)O)C(=O)OC2 (stereo unspecified) | 3.8 µM | 4.3 µM | 1.7 µM | –
10 | 2.6 µM | COc1c(C)c2c(c(O)c1CC#CCCC(=O)O)C(=O)OC2 | 4.8 µM | 7.5 µM | 2.4 µM | –
11 | 0.94 µM | COc1c(C)c2c(c(O)c1CCCCCC(=O)O)C(=O)OC2 | 2.5 µM | 1.6 µM | 4.3 µM | –
12 | 3.1 µM | COc1c(C)c2c(c(O)c1CC1C(Br)(Br)C1(C)CCC(=O)O)C(=O)OC2 (stereo unspecified) | 4.4 µM | > 10 µM | > 10 µM | –
13 | 0.02 µM | COc1c(C)c2c(c(O)c1C/C=C(\C)CCC(=O)O)C(=O)OC2 [MYCOPHENOLIC ACID] | 0.06 µM | 0.06 µM | 0.02 µM | PPM (Mus musculus [20]): 308 PPM; PFC/spleen (Mus musculus [21]): 45333; PPM (Mus musculus [22]): 264; Inhibition (Mus musculus [12]; 25 mg/kg): 69% and 46%; Inhibition (Mus musculus [23]): 65% and 44%; PFC/spleen (Mus musculus [24]): 36027
